{"source": "ChEMBL document CHEMBL4007401", "about": "“Lynamicin D an antimicrobial natural product affects splicing by inducing the expression of SR protein kinase 1” (2017)", "key": {"[1]": {"test_system": "HeLa (Homo sapiens)", "experiment": "Modulation of alternative splicing of SRp20 exons […] pre-mRNA (unknown origin) expressed in human HeLa cells assessed as inclusion of exon-4 up to 20 uM after 24 hrs by ethidium bromide staining based agarose gel electrophoresis method"}, "[2]": {"test_system": "HeLa", "experiment": "Cytotoxicity against human HeLa cells assessed as cell viability at 30 uM after 48 hrs by MTT assay relative to control", "format": "functional", "conditions": "read-out: Activity", "summary_of_the_method": "(§1)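 Cells seeded at 10^4 per well, exposed 24 h later to lynamicin D (0-20 µM in methods; 30 µM stated in results) for 48 h. Then 4 h with 0.5 mg/ml MTT, crystals dissolved in 10% SDS in 0.01 N HCl, A570 read. Blanked against DMSO; medium-only cells = 100% viability. Means ±SE, three independent experiments.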"}, "[3]": {"target": "SRSF protein kinase 1 (Homo sapiens) (UniProt Q96SB4)", "sequence (Q96SB4 whole entry, the tested form may be a part)": "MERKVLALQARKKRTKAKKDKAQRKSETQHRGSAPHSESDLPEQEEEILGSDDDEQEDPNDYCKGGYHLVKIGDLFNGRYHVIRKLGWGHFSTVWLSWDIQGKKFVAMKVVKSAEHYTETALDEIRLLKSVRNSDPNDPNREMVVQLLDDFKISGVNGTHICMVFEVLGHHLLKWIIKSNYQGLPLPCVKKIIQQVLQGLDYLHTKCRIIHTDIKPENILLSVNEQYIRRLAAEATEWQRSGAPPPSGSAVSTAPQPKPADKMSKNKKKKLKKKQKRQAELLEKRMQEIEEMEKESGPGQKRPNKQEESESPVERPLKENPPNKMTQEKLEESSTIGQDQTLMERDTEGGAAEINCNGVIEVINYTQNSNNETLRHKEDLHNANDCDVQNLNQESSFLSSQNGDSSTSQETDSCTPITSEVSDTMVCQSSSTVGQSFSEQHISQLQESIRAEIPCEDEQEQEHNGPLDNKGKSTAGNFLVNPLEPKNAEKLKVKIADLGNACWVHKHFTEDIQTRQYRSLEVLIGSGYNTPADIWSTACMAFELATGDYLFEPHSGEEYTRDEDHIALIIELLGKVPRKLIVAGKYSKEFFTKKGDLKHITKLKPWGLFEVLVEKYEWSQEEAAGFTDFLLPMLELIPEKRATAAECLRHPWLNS", "experiment": "Inhibition of GST-tagged SRPK1 (unknown origin) at 5 to 30 uM using GST-LBRNt (62 to 92 residues) as substrate by SDS-PAGE based autoradiography", "summary_of_the_method": "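Radioactive kinase reaction, 25 µL: 12 mM Hepes pH 7.5, 10 mM MgCl2, 25 µM ATP, 0.5 µg recombinant GST-SRPK1, 1 µg GST-LBRNt(62-92) (LBR N-terminal RS-containing fragment) as substrate. Lynamicin D 0-30 µM or SRPIN340 5 µM. Products run on 12% SDS-PAGE, Coomassie-stained and autoradiographed; incorporation measured by excising bands and scintillation counting.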"}, "[4]": {"test_system": "HeLa", "experiment": "Modulation of SRPK1 pre-mRNA splicing in human HeLa cells assessed as increase in SRPK1 pre-mRNA level at 10 to 30 uM after 24 hrs by RT-PCR method relative to control", "format": "cell-based", "summary_of_the_method": "(§2)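 Total RNA from cells treated 24 h or control taken with TRIZOL. 1 µg reverse transcribed with random hexamers. SRPK1 amplified 27 cycles (95 °C 40 s, 66 °C 40 s, 72 °C 60 s); actin reference annealed at 60 °C. Products on 1% agarose, ethidium bromide. SRPK1/actin ratio by densitometry.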"}, "[5]": {"test_system": "HeLa", "experiment": "Modulation of constitutive splicing of rat insulin exons 1 to 3 pre-mRNA expressed in human HeLa cells assessed as retention of introns up to 20 uM after 24 hrs by ethidium bromide staining based agarose gel electrophoresis method", "format": "cell-based", "summary_of_the_method": "(§3)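 HeLa (2 x 10exp4) transfected with 0.5 µg pSMN2 (exons 6-8) or pSRp20 (exons 3-5), or 1 µg pSVIRB (rat insulin exons 1-3). After 4 h, medium replaced with lynamicin D (0-20 µM; results cite 10, 20, 30 µM) or DMSO. RNA at 24 h, 1 µg RT, 30 PCR cycles, annealing 60 °C (SRp20 55 °C). Agarose gels; upper/lower band ratio. Means ±SE, n=3.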"}, "[6]": {"test_system": "HeLa", "experiment": "Modulation of alternative splicing of SMN2 exons 6 to 8 pre-mRNA (unknown origin) expressed in human HeLa cells assessed as inclusion of exon-7 up to 20 uM after 24 hrs by ethidium bromide staining based agarose gel electrophoresis method", "format": "cell-based", "summary_of_the_method": "as §3"}, "[7]": {"test_system": "HeLa", "experiment": "Modulation of SRPK1 pre-mRNA splicing in human HeLa cells assessed as increase in SRPK1 protein level at 10 to 30 uM after 24 hrs by Western blot method relative to control", "format": "cell-based", "summary_of_the_method": "(§4)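 Lysis in 1% Triton X-100, 20 mM Hepes-KOH pH 7.5, 150 mM NaCl, 1 mM PMSF, 30 min on ice, needle-sheared, spun 13,000 g 15 min. Equal protein on 10% SDS-PAGE. Endogenous SRPK1 probed with mouse monoclonal anti-SRPK1, GAPDH as loading control, AP secondary with BCIP/NBT; SRPK1/GAPDH by densitometry.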"}, "[8]": {"test_system": "A549", "experiment": "Modulation of constitutive splicing of rat insulin exons 1 to 3 pre-mRNA expressed in human A549 cells assessed as retention of introns up to 20 uM after 24 hrs by ethidium bromide staining based agarose gel electrophoresis method", "format": "cell-based"}, "[9]": {"test_system": "T98G", "experiment": "Cytotoxicity against human T98G cells assessed as cell viability at 30 uM after 48 hrs by MTT assay relative to control", "format": "functional", "conditions": "read-out: Activity", "summary_of_the_method": "as §1"}, "[10]": {"organism": "Rattus norvegicus", "experiment": "Modulation of constitutive splicing of rat insulin exons 1 to 3 pre-mRNA expressed in human T98G cells assessed as retention of introns up to 20 uM after 24 hrs by ethidium bromide staining based agarose gel electrophoresis method", "format": "cell-based"}, "[11]": {"experiment": "Modulation of alternative splicing of SRp20 exons […] pre-mRNA (unknown origin) expressed in human T98G cells assessed as inclusion of exon-4 up to 20 uM after 24 hrs by ethidium bromide staining based agarose gel electrophoresis method", "format": "cell-based"}, "[12]": {"test_system": "HeLa", "experiment": "Modulation of alternative splicing of SRp20 exons […] pre-mRNA (unknown origin) expressed in human HeLa cells assessed as inclusion of exon-4 up to 20 uM after 24 hrs by ethidium bromide staining based agarose gel electrophoresis method", "format": "cell-based", "summary_of_the_method": "as §3"}, "[13]": {"organism": "Homo sapiens", "experiment": "Modulation of SRPK1 pre-mRNA splicing in human T98G cells assessed as increase in SRPK1 pre-mRNA level at 10 to 30 uM after 24 hrs by RT-PCR method relative to control", "format": "cell-based", "summary_of_the_method": "as §2"}, "[14]": {"test_system": "A549", "experiment": "Modulation of SRPK1 pre-mRNA splicing in human A549 cells assessed as increase in SRPK1 pre-mRNA level at 10 to 30 uM after 24 hrs by RT-PCR method relative to control", "format": "cell-based", "summary_of_the_method": "as §2"}, "[15]": {"test_system": "HeLa", "experiment": "Modulation of SRPK1 pre-mRNA splicing in human HeLa cells assessed as effect on intracellular localization of SRPK1 at 30 uM after 24 hrs by DAPI staining based immunofluorescence microscopic method", "format": "cell-based"}, "[16]": {"test_system": "A549", "experiment": "Modulation of SRPK1 pre-mRNA splicing in human A549 cells assessed as increase in SRPK1 protein level at 10 to 30 uM after 24 hrs by Western blot method relative to control", "format": "cell-based", "summary_of_the_method": "as §4"}, "[17]": {"test_system": "HeLa", "experiment": "Modulation of constitutive splicing of rat insulin exons 1 to 3 pre-mRNA expressed in human HeLa cells assessed as retention of introns up to 20 uM after 24 hrs by ethidium bromide staining based agarose gel electrophoresis method"}, "[18]": {"test_system": "A549", "experiment": "Cytotoxicity against human A549 cells assessed as cell viability at 30 uM after 48 hrs by MTT assay relative to control", "format": "functional", "conditions": "A549, 48 h, read-out: Activity", "summary_of_the_method": "as §1"}, "[19]": {"organism": "Homo sapiens", "experiment": "Modulation of SRPK1 pre-mRNA splicing in human T98G cells assessed as increase in SRPK1 protein level at 10 to 30 uM after 24 hrs by Western blot method relative to control", "format": "cell-based", "summary_of_the_method": "as §4"}}, "note": "Active and inactive are the calls of the source. No cut-off for these calls is given here.", "data": [{"molecule": "COC(=O)c1[nH]c(C(=O)OC)c(-c2c[nH]c3ccc(Cl)cc23)c1-c1c[nH]c2ccc(Cl)cc12", "note": "[LYNAMICIN D]", "values": [{"measurement": "Activity", "setting": "[1]", "result": "Active"}, {"measurement": "viability at 30 µM", "setting": "[2]", "result": 82, "unit": "%"}, {"measurement": "inhibition", "setting": "[3]", "result": "inactive"}, {"measurement": "fold change (FC)", "setting": "[4]", "result": 3}, {"measurement": "Activity", "setting": "[5]", "result": "Active"}, {"measurement": "Activity", "setting": "[6]", "result": "Active"}, {"measurement": "fold change (FC)", "setting": "[7]", "result": 1.9}, {"measurement": "Activity", "setting": "[8]", "result": "Active"}, {"measurement": "viability at 30 µM", "setting": "[9]", "result": 91, "unit": "%"}, {"measurement": "Activity", "setting": "[10]", "result": "Active"}, {"measurement": "Activity", "setting": "[11]", "result": "Active"}, {"measurement": "Activity", "setting": "[12]", "result": "Active"}, {"measurement": "Activity", "setting": "[13]", "result": "Active"}, {"measurement": "Activity", "setting": "[14]", "result": "Active"}, {"measurement": "Activity", "setting": "[15]", "result": "inactive"}, {"measurement": "Activity", "setting": "[16]", "result": "Active"}, {"measurement": "Activity", "setting": "[17]", "result": "Active"}, {"measurement": "viability at 30 µM", "setting": "[18]", "result": 88, "unit": "%"}, {"measurement": "Activity", "setting": "[19]", "result": "Active"}]}]}
